Results taken from ChEMBL document CHEMBL4811251 (Eur J Med Chem, 2021).

What was measured:
MV4-11 [1] = test: Induction of apoptosis in human MV4-11 cells assessed as viable cells at 10 uM after 72 hrs by Annexin V FITC/PI staining based flow cytometry analysis (reference value: 93.63%); type: functional; details: read-out: Activity
[2] = Clearance in Sprague-Dawley rat at 5 mg/kg, iv measured upto 24 hrs by LC/MS/MS analysis; type: ADME, organism-based; details: in vivo
[3] = biological target: Receptor-type tyrosine-protein kinase FLT3 (Homo sapiens) (UniProt P36888); test: Inhibition of human FLT3 at 1 uM using EAIYAAPFAKKK as substrate incubated for 40 mins in presence of [gamma-33ATP] by scintillation counting based radiometry assay relative to control
[4] = biological target: Glycogen synthase kinase-3 alpha (Homo sapiens) (UniProt P49840); test: Inhibition of GSK3alpha (unknown origin) assessed as residual activity at 1 uM relative to control
[5] = Half life in Sprague-Dawley rat at 5 mg/kg, iv measured upto 24 hrs by LC/MS/MS analysis; type: ADME, organism-based; details: in vivo
[6] = Cmax in Sprague-Dawley rat at 5 mg/kg, iv measured upto 24 hrs by LC/MS/MS analysis; type: ADME, organism-based; set-up: route intravenous, dose 5 mg/kg, time <=24; details: in vivo
MV4-11 [7] = test: Induction of apoptosis in human MV4-11 cells assessed as necrotic cells at 10 uM after 72 hrs by Annexin V FITC/PI staining based flow cytometry analysis (reference value: 0.23%); type: functional
MV4-11 [8] = test: Induction of cell cylce arrest in human MV4-11 cells assessed as accumulation of cells at S phase at 10 uM after 72 hrs by RNase A/propidium iodide staining based flow cytometry (reference value: 18.81%); type: functional
Summary of the method: (§1)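 MV4-11 cells were seeded at 8 × 10⁴, held overnight at 37 °C with 5% CO2, then treated 72 h at 3 or 10 µM against a DMSO diluent control. Pellets were fixed in 70% ethanol on ice for 15 min, then stained 1 h at room temperature with PI, 0.1 mg/mL RNase A and 0.05% Triton X-100. Sub-G1, G1, S and G2/M fractions were read by flow cytometry.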

[9] = Cmax in BALB/c mouse at 10 mg/kg, po measured upto 24 hrs by LC/MS/MS analysis; type: ADME, organism-based; set-up: route oral, dose 10 mg/kg, time <=24; details: in vivo
[10] = Dissociation constant, pKa of the compound by fast UV-spectrometric titration method; type: physicochemical
[11] = Clearance in BALB/c mouse at 2 mg/kg, iv measured upto 24 hrs by LC/MS/MS analysis; type: ADME, organism-based; details: in vivo
[12] = Tmax in BALB/c mouse at 2 mg/kg, iv measured upto 24 hrs by LC/MS/MS analysis; type: ADME, organism-based; details: in vivo
[13] = biological target: Leucine-rich repeat serine/threonine-protein kinase 2 (Homo sapiens, UniProt Q5S007); test: Inhibition of human LRRK2 at 1 uM using RLGRDKYKTLRQIRQ as substrate after 40 mins in presence of [gamma-33ATP] by scintillation counting based radiometry assay relative to control
[14] = Oral bioavailability in BALB/c mouse at 10 mg/kg measured upto 24 hrs by LC/MS/MS analysis; type: ADME, organism-based; details: in vivo
[15] = AUC in BALB/c mouse at 2 mg/kg, iv measured upto 24 hrs by LC/MS/MS analysis; type: ADME, organism-based; set-up: route intravenous, dose 2 mg/kg, time <=24; details: in vivo
[16] = biological target: Protein kinase C theta (Homo sapiens) (UniProt Q04759); test: Inhibition of PKC theta (unknown origin) assessed as residual activity at 1 uM relative to control
MV4-11 [17] = test: Induction of apoptosis in human MV4-11 cells assessed as late apoptotic cells at 3 uM after 72 hrs by Annexin V FITC/PI staining based flow cytometry analysis (reference value: 3.41%); type: functional
[18] = Volume of distribution at steady state in Sprague-Dawley rat at 5 mg/kg, iv measured upto 24 hrs by LC/MS/MS analysis; type: ADME, organism-based; details: in vivo, read-out: Vdss
MV4-11 [19] = test: Induction of cell cylce arrest in human MV4-11 cells assessed as accumulation of cells at G1 phase at 10 uM after 72 hrs by RNase A/propidium iodide staining based flow cytometry (reference value: 64.41%); type: functional; summary of the method: as §1
[20] = Tmax in Sprague-Dawley rat at 5 mg/kg, iv measured upto 24 hrs by LC/MS/MS analysis; type: ADME, organism-based; details: in vivo
[21] = biological target: CDK9/cyclin T1 (Homo sapiens) (UniProt O60563+P50750); test: Inhibition of CDK9/Cyclin T1 (unknown origin) assessed as residual activity at 1 uM relative to control; type: protein-complex assay
[22] = Tmax in Sprague-Dawley rat at 20 mg/kg, po measured upto 24 hrs by LC/MS/MS analysis; type: ADME, organism-based; details: in vivo
[23] = biological target: T1, Macrophage colony-stimulating factor 1 receptor (Homo sapiens, UniProt P07333); test: Inhibition of human CSF1R at 1 uM using KKKSPGEYVNIEFG as substrate incubated for 40 mins in presence of [gamma-33ATP] by scintillation counting based radiometry assay relative to control
MV4-11 [24] = test: Induction of cell cylce arrest in human MV4-11 cells assessed as accumulation of cells at S phase at 3 uM after 72 hrs by RNase A/propidium iodide staining based flow cytometry (reference value: 18.81%); type: functional; summary of the method: as §1
[25] = Cmax in Sprague-Dawley rat at 20 mg/kg, po measured upto 24 hrs by LC/MS/MS analysis; type: ADME, organism-based; set-up: route oral, dose 20 mg/kg, time <=24; details: in vivo
MV4-11 [26] = test: Induction of cell cylce arrest in human MV4-11 cells assessed as accumulation of cells at G2 phase at 10 uM after 72 hrs by RNase A/propidium iodide staining based flow cytometry (reference value: 12.61%); type: functional; summary of the method: as §1
[27] = Volume of distribution at steady state in BALB/c mouse at 2 mg/kg, iv measured upto 24 hrs by LC/MS/MS analysis; type: ADME, organism-based; details: in vivo, read-out: Vdss
[28] = Tmax in BALB/c mouse at 10 mg/kg, po measured upto 24 hrs by LC/MS/MS analysis; type: ADME, organism-based; details: in vivo
[29] = biological target: Glycogen synthase kinase-3 beta (Homo sapiens) (UniProt P49841); test: Inhibition of GSK3beta (unknown origin) assessed as residual activity at 1 uM relative to control
U-937 = test: Antiproliferative activity against human U937 cells assessed as growth inhibition incubated for 72 hrs by MTT assay; type: functional
[30] = biological target: T1, Macrophage colony-stimulating factor 1 receptor; test: Inhibition of human FMS using KKKSPGEYVNIEFG as substrate incubated for 40 mins in presence of [gamma-33ATP] by scintillation counting based radiometry assay
MV4-11 [31] = test: Induction of apoptosis in human MV4-11 cells assessed as necrotic cells at 3 uM after 72 hrs by Annexin V FITC/PI staining based flow cytometry analysis (reference value: 0.23%); type: functional
CDK8/Cyclin C = CDK8/Cyclin C (Homo sapiens, UniProt P49336); test: Inhibition of CDK8/Cyclin C (unknown origin) using RBER-CHKtide as substrate in presence of [33P]gammaATP incubated for 60 mins by microplate scintillation counter analysis
MOLM-13 = test: Antiproliferative activity against human MOLM-13 cells assessed as growth inhibition incubated for 72 hrs by MTT assay; type: functional
[32] = AUC in BALB/c mouse at 10 mg/kg, po measured upto 24 hrs by LC/MS/MS analysis; type: ADME, organism-based; set-up: route oral, dose 10 mg/kg, time <=24; details: in vivo
[33] = Half life in BALB/c mouse at 2 mg/kg, iv measured upto 24 hrs by LC/MS/MS analysis; type: ADME, organism-based; details: in vivo

T1 sequence (P07333 whole entry): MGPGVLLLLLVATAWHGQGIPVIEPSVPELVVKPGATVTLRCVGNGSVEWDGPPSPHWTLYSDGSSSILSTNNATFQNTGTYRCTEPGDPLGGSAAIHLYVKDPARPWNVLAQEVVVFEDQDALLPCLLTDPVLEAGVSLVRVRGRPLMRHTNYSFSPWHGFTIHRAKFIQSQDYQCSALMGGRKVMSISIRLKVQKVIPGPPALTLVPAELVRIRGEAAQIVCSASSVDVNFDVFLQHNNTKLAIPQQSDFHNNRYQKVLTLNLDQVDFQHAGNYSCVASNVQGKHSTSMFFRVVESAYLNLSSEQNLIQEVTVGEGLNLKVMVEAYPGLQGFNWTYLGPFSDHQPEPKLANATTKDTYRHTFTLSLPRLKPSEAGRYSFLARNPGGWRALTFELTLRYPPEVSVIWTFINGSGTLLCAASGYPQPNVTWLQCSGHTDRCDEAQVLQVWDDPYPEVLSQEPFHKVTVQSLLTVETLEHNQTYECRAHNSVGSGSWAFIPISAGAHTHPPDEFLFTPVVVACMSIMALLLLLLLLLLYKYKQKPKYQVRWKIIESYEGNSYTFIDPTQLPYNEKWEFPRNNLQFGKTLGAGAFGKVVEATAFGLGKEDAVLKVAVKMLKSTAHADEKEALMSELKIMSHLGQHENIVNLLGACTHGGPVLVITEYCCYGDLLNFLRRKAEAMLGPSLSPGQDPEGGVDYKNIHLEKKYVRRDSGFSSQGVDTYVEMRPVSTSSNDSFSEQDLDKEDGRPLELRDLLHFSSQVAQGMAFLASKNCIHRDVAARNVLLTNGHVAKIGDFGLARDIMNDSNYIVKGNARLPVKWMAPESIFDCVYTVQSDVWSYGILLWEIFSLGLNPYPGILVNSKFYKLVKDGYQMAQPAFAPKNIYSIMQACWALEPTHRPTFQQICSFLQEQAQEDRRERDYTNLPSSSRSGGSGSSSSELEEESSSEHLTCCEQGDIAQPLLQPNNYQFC
Glycogen synthase kinase-3 alpha (Homo sapiens), sequence (P49840 2-483 limits assumed): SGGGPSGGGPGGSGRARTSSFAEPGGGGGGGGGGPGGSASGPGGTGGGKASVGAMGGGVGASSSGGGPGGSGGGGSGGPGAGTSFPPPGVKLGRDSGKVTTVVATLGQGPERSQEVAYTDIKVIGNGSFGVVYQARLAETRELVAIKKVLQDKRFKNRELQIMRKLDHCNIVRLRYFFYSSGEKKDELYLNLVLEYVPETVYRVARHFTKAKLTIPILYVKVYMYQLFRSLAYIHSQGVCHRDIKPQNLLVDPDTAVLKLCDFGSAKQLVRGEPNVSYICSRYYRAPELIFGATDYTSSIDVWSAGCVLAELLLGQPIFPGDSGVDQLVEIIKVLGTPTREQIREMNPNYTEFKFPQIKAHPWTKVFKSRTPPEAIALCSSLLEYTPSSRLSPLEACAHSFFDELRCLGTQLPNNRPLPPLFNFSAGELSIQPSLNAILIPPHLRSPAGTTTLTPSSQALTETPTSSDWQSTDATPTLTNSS
Protein kinase C theta (Homo sapiens), sequence (Q04759 whole entry, looked up): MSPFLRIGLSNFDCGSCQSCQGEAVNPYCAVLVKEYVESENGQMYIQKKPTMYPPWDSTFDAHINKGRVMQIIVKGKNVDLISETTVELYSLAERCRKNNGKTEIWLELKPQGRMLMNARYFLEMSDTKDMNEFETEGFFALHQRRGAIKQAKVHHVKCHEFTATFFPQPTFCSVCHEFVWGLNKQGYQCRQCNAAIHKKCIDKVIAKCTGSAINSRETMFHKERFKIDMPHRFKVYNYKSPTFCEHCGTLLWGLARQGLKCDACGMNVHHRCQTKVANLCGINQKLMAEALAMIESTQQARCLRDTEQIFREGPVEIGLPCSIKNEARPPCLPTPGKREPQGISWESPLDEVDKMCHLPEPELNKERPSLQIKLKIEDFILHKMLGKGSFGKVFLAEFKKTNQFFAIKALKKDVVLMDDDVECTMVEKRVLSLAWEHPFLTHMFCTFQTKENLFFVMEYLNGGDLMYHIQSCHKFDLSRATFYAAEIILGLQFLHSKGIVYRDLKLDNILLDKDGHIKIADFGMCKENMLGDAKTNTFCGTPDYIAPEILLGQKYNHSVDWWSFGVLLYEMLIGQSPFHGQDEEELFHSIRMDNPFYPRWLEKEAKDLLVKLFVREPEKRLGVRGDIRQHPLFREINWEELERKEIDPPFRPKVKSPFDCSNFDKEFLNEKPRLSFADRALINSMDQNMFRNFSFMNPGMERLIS
Leucine-rich repeat serine/threonine-protein kinase 2, sequence (Q5S007 whole entry): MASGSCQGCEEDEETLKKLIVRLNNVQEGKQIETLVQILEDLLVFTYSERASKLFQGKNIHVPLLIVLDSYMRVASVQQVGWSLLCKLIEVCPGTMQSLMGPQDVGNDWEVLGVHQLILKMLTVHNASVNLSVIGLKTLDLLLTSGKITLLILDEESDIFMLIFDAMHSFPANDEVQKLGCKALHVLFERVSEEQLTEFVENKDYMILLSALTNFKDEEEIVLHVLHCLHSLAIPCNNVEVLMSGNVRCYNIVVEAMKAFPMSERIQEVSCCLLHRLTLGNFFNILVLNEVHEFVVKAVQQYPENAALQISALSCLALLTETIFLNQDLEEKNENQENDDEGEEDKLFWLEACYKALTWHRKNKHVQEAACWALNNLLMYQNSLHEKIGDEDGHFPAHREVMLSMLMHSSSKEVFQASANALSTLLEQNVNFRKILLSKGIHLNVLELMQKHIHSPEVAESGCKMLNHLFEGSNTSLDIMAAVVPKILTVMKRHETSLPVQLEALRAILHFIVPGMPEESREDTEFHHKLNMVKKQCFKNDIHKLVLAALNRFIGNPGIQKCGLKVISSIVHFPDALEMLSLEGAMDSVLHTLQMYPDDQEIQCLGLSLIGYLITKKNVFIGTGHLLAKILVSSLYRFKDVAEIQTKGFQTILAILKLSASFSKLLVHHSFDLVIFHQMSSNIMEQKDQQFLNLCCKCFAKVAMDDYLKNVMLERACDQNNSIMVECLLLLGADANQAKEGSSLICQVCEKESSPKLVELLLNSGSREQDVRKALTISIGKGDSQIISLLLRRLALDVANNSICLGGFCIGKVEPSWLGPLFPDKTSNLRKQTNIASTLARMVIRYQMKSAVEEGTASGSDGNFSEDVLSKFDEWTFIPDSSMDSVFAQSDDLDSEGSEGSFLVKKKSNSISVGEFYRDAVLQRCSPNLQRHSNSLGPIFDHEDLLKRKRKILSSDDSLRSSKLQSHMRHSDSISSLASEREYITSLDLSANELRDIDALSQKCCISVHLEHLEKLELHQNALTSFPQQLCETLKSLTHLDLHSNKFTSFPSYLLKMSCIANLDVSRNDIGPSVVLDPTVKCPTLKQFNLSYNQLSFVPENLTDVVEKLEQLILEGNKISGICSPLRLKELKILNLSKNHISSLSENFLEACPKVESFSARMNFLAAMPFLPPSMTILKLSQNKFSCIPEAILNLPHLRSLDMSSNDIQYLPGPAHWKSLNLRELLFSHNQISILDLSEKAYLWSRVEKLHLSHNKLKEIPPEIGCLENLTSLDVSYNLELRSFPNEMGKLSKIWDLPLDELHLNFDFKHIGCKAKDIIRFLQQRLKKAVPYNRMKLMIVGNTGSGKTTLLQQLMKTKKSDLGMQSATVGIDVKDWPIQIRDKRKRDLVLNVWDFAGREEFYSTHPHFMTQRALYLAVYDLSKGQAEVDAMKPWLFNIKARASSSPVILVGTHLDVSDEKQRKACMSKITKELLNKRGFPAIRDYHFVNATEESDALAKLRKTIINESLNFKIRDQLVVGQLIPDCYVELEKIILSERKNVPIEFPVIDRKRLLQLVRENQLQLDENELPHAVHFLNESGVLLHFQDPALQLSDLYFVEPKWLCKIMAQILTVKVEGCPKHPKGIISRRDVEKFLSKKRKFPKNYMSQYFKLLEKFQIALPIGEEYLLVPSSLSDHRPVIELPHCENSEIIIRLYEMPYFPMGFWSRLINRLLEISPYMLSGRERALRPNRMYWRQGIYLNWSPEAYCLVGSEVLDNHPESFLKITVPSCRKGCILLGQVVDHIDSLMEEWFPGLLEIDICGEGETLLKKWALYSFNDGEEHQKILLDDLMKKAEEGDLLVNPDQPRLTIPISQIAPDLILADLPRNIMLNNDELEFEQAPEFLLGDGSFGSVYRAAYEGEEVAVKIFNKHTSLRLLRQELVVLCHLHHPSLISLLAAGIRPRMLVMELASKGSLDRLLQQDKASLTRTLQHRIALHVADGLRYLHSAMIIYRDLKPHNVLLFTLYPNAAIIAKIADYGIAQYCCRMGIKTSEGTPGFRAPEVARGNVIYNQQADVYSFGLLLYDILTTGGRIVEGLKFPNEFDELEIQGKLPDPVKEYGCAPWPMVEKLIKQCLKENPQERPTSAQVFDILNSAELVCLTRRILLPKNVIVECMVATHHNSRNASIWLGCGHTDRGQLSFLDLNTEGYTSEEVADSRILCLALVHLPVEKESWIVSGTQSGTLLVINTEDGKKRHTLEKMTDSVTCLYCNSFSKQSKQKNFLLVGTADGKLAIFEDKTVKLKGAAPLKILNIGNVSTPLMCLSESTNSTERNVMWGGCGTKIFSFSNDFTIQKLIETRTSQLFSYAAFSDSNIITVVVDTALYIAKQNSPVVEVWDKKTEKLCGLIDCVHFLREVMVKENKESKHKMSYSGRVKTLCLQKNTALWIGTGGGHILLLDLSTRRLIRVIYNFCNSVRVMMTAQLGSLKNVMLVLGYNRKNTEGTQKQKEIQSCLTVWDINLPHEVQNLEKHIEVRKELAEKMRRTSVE
Glycogen synthase kinase-3 beta (Homo sapiens), sequence (P49841 whole entry, looked up): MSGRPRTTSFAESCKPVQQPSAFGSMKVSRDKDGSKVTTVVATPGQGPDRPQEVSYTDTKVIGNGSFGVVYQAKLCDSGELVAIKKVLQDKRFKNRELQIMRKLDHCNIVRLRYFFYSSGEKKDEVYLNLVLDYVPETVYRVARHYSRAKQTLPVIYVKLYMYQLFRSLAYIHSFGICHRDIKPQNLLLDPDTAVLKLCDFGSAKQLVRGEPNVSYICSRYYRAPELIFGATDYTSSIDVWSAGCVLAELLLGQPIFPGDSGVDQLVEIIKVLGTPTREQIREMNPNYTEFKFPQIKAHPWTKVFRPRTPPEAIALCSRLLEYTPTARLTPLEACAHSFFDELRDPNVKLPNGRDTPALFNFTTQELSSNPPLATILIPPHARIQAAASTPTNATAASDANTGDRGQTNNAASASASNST

Nc1ncc(-c2cc3ccccc3o2)c(N2CCC3(CCNC3=O)CC2)c1Cl
viability at 10 µM (MV4-11 [1]): 83.4%
clearance [2]: 23.8 mL/min/kg
inhibition [3]: > 50%
Activity [4]: 61%
half-life [5]: 87 min
Cmax [6]: 9.36 µM
Activity (MV4-11 [7]): 0.59%
Activity (MV4-11 [8]): 1.8%
Cmax [9]: 2.23 µM
pKa [10]: 5.27
clearance [11]: 54.2 mL/min/kg
Tmax [12]: 3 min
inhibition [13]: > 50%
bioavailability [14]: 33%
AUC at 24 h [15]: 1.55 µM·h
Activity [16]: 61%
Activity (MV4-11 [17]): 8.24%
Vd [18]: 1.57 L/kg
Activity (MV4-11 [19]): 90.92%
Tmax [20]: 1.8 min
Activity [21]: 61%
Tmax [22]: 240 min
inhibition [23]: > 50%
Activity (MV4-11 [24]): 10.03%
Cmax [25]: 3.2 µM
Activity (MV4-11 [26]): 1.83%
Vd [27]: 1.24 L/kg
Tmax [28]: 20.4 min
Activity [29]: 61%
GI50 (U-937): 4.88 µM
Ki [30]: 0.166 µM
Activity (MV4-11 [31]): 0.42%
Ki (CDK8/Cyclin C): 0.009 µM
GI50 (MOLM-13): 5.11 µM
AUC at 24 h [32]: 2.56 µM·h
half-life [33]: 22.2 min
